Test results reported in ChEMBL document CHEMBL1138520, “Molecular and conformational determinants of pituitary adenylate cyclase-activating polypeptide (PACAP) for activation of the PAC1 receptor” (J Med Chem, 2009).
pEC50, pIC50: −log10 of the molar value. Where a SMILES comes first, the peptide text is derived from it. [ ]: non-standard residue; d: D form. Aib = CC(C)(N)C(=O)O

Tests used:
[1] = molecular target: T1, Pituitary adenylate cyclase-activating polypeptide type I receptor (Homo sapiens, UniProt P41586); test: Displacement of [125I]Ac-PACAP27 from human recombinant PAC1 receptor expressed in CHO cells by gamma- counter; assay type: cell-based
Target sequence in this assay (P41586 whole entry): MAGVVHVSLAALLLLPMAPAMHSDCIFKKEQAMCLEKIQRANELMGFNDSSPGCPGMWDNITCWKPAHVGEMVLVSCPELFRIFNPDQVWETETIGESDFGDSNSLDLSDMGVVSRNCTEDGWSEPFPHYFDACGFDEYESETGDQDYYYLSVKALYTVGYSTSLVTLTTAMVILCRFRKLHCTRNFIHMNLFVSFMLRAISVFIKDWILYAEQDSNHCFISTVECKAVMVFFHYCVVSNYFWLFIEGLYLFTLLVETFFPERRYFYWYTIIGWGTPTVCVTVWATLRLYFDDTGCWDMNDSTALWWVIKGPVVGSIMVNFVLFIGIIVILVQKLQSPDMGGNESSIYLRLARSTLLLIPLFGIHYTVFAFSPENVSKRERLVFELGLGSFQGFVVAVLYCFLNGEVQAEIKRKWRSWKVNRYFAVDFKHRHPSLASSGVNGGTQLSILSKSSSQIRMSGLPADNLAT

[2] = molecular target: T1, Pituitary adenylate cyclase-activating polypeptide type I receptor; test: Agonist activity at human recombinant PAC1 receptor expressed in CHO cells assessed as PACAP38-induced calcium mobilization by FLIPR assay; assay type: functional, cell-based
Summary of the method: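 CHO cells stably expressing recombinant human PAC1, plated 24 h before assay, loaded with fluo-4 AM for 60 min at 37 °C in the dark, then rinsed into HBSS for 15 min at 37 °C. EC50 and efficacy came from nonlinear regression; 4-10 independent assays in duplicate.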
Target sequence in this assay (P41586 whole entry): as above

[3] = molecular target: T1, Pituitary adenylate cyclase-activating polypeptide type I receptor; test: Agonist activity at human recombinant PAC1 receptor expressed in CHO cells assessed as PACAP38-induced calcium mobilization by FLIPR assay relative to PACAP38; assay type: functional, cell-based
Summary of the method: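 CHO cells stably expressing recombinant human PAC1, plated 24 h before assay, loaded with fluo-4 AM for 60 min at 37 °C in the dark, then rinsed into HBSS for 15 min at 37 °C. Peptide was added 18 s into a 150 s read (ex 480/em 525 nm), at final concentrations of 1 × 10-12 to 1 × 10^-5 M. Response was normalised to 1 × 10^-5 M PACAP38 on each plate. EC50 and efficacy came from nonlinear regression; 4-10 independent assays in duplicate.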
Target sequence in this assay (P41586 21-468 limits assumed): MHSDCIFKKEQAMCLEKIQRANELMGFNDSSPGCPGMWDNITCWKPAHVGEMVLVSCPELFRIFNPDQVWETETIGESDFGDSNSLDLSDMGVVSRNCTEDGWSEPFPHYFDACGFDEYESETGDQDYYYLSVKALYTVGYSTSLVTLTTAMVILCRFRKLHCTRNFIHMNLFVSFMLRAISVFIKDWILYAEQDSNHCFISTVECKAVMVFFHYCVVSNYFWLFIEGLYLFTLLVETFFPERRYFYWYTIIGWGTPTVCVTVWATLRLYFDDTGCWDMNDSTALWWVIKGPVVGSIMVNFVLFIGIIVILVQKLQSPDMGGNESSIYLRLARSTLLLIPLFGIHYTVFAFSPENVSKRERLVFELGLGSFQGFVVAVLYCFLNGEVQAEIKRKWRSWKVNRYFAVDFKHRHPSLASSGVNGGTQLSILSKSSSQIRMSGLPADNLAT

Row | SMILES | pIC50 [1] | pEC50 [2] | Emax [3]
1 | CC[C@H](C)[C@H](NC(=O)CNC(=O)[C@H](CC(=O)O)NC(=O)[C@H](CO)NC(=O)[C@H](C)N)C(=O)N[C@@H](Cc1ccccc1)C(=O)N[C@H](C(=O)N[C@@H](CC(=O)O)C(=O)N[C@@H](CO)C(=O)N[C@@H](Cc1ccc(O)cc1)C(=O)N[C@@H](CO)C(=O)N[C@@H](CCCNC(=N)N)C(=O)N[C@@H](Cc1ccc(O)cc1)C(=O)N[C@@H](CCCNC(=N)N)C(=O)N[C@@H](CCCCN)C(=O)N[C@@H](CCC(N)=O)C(=O)N[C@@H](CCSC)C(=O)N[C@@H](C)C(=O)N[C@H](C(=O)N[C@@H](CCCCN)C(=O)N[C@@H](CCCCN)C(=O)N[C@@H](Cc1ccc(O)cc1)C(=O)N[C@@H](CC(C)C)C(=O)N[C@@H](C)C(=O)N[C@@H](C)C(=O)N[C@H](C(=O)N[C@@H](CC(C)C)C(N)=O)C(C)C)C(C)C)[C@@H](C)O | 6.47 | 6.76 | 70%
2 | CC[C@H](C)[C@@H](C(=O)N[C@@H](Cc1ccccc1)C(=O)N[C@H](C(=O)N[C@@H](CC(=O)O)C(=O)N[C@@H](CO)C(=O)N[C@@H](Cc1ccc(O)cc1)C(=O)N[C@@H](CO)C(=O)N[C@@H](CCCNC(=N)N)C(=O)N[C@@H](Cc1ccc(O)cc1)C(=O)N[C@@H](CCCNC(=N)N)C(=O)N[C@@H](CCCCN)C(=O)N[C@@H](CCC(N)=O)C(=O)N[C@@H](CCSC)C(=O)N[C@@H](C)C(=O)N[C@H](C(=O)N[C@@H](CCCCN)C(=O)N[C@@H](CCCCN)C(=O)N[C@@H](Cc1ccc(O)cc1)C(=O)N[C@@H](CC(C)C)C(=O)N[C@@H](C)C(=O)N[C@@H](C)C(=O)N[C@H](C(=O)N[C@@H](CC(C)C)C(N)=O)C(C)C)C(C)C)[C@@H](C)O)N(C)C(=O)CNC(=O)[C@H](CC(=O)O)NC(=O)[C@H](CO)NC(=O)[C@@H](N)Cc1cnc[nH]1 | 5.75 | 5.74 | 34.5%
3 | CC[C@H](C)[C@H](NC(=O)C(C)(C)NC(=O)[C@H](CC(=O)O)NC(=O)[C@H](CO)NC(=O)[C@@H](N)Cc1cnc[nH]1)C(=O)N[C@@H](Cc1ccccc1)C(=O)N[C@H](C(=O)N[C@@H](CC(=O)O)C(=O)N[C@@H](CO)C(=O)N[C@@H](Cc1ccc(O)cc1)C(=O)N[C@@H](CO)C(=O)N[C@@H](CCCNC(=N)N)C(=O)N[C@@H](Cc1ccc(O)cc1)C(=O)N[C@@H](CCCNC(=N)N)C(=O)N[C@@H](CCCCN)C(=O)N[C@@H](CCC(N)=O)C(=O)N[C@@H](CCSC)C(=O)N[C@@H](C)C(=O)N[C@H](C(=O)N[C@@H](CCCCN)C(=O)N[C@@H](CCCCN)C(=O)N[C@@H](Cc1ccc(O)cc1)C(=O)N[C@@H](CC(C)C)C(=O)N[C@@H](C)C(=O)N[C@@H](C)C(=O)N[C@H](C(=O)N[C@@H](CC(C)C)C(N)=O)C(C)C)C(C)C)[C@@H](C)O | 7.29 | 7.31 | 90.2%
4 | CC[C@H](C)[C@H](NC(=O)CNC(=O)[C@H](CC(=O)O)NC(=O)[C@H](CO)NC(=O)[C@H](Cc1cnc[nH]1)NC(C)=O)C(=O)N[C@@H](Cc1ccccc1)C(=O)N[C@H](C(=O)N[C@@H](CC(=O)O)C(=O)N[C@@H](CO)C(=O)N[C@@H](Cc1ccc(O)cc1)C(=O)N[C@@H](CO)C(=O)N[C@@H](CCCNC(=N)N)C(=O)N[C@@H](Cc1ccc(O)cc1)C(=O)N[C@@H](CCCNC(=N)N)C(=O)N[C@@H](CCCCN)C(=O)N[C@@H](CCC(N)=O)C(=O)N[C@@H](CCSC)C(=O)N[C@@H](C)C(=O)N[C@H](C(=O)N[C@@H](CCCCN)C(=O)N[C@@H](CCCCN)C(=O)N[C@@H](Cc1ccc(O)cc1)C(=O)N[C@@H](CC(C)C)C(=O)N[C@@H](C)C(=O)N[C@@H](C)C(=O)N[C@H](C(=O)N[C@@H](CC(C)C)C(N)=O)C(C)C)C(C)C)[C@@H](C)O | 8.09 | 8.01 | 96.3%
5 | CC[C@H](C)[C@H](NC(=O)CNC(=O)[C@H](CC(=O)O)NC(=O)C(C)(C)NC(=O)[C@@H](N)Cc1cnc[nH]1)C(=O)N[C@@H](Cc1ccccc1)C(=O)N[C@H](C(=O)N[C@@H](CC(=O)O)C(=O)N[C@@H](CO)C(=O)N[C@@H](Cc1ccc(O)cc1)C(=O)N[C@@H](CO)C(=O)N[C@@H](CCCNC(=N)N)C(=O)N[C@@H](Cc1ccc(O)cc1)C(=O)N[C@@H](CCCNC(=N)N)C(=O)N[C@@H](CCCCN)C(=O)N[C@@H](CCC(N)=O)C(=O)N[C@@H](CCSC)C(=O)N[C@@H](C)C(=O)N[C@H](C(=O)N[C@@H](CCCCN)C(=O)N[C@@H](CCCCN)C(=O)N[C@@H](Cc1ccc(O)cc1)C(=O)N[C@@H](CC(C)C)C(=O)N[C@@H](C)C(=O)N[C@@H](C)C(=O)N[C@H](C(=O)N[C@@H](CC(C)C)C(=O)NCC(=O)N[C@@H](CCCCN)C(=O)N[C@@H](CCCNC(=N)N)C(=O)N[C@@H](Cc1ccc(O)cc1)C(=O)N[C@@H](CCCCN)C(=O)N[C@@H](CCC(N)=O)C(=O)N[C@@H](CCCNC(=N)N)C(=O)N[C@H](C(=O)N[C@@H](CCCCN)C(=O)N[C@@H](CC(N)=O)C(=O)N[C@@H](CCCCN)C(N)=O)C(C)C)C(C)C)C(C)C)[C@@H](C)O (H-H[Aib]DGIFTDSYSRYRKQMAVKKYLAAVLGKRYKQRVKNK-NH2) | 8.14 | 8.37 | 94.8%

The next lines start with the values.

Row | pIC50 [1] | pEC50 [2] | Emax [3] | SMILES
6 | 6.09 | 6.08 | 29.3% | CC[C@H](C)[C@H](NC(=O)CNC(=O)[C@H](CCCC(=O)O)NC(=O)[C@H](CO)NC(=O)[C@@H](N)Cc1cnc[nH]1)C(=O)N[C@@H](Cc1ccccc1)C(=O)N[C@H](C(=O)N[C@@H](CC(=O)O)C(=O)N[C@@H](CO)C(=O)N[C@@H](Cc1ccc(O)cc1)C(=O)N[C@@H](CO)C(=O)N[C@@H](CCCNC(=N)N)C(=O)N[C@@H](Cc1ccc(O)cc1)C(=O)N[C@@H](CCCNC(=N)N)C(=O)N[C@@H](CCCCN)C(=O)N[C@@H](CCC(N)=O)C(=O)N[C@@H](CCSC)C(=O)N[C@@H](C)C(=O)N[C@H](C(=O)N[C@@H](CCCCN)C(=O)N[C@@H](CCCCN)C(=O)N[C@@H](Cc1ccc(O)cc1)C(=O)N[C@@H](CC(C)C)C(=O)N[C@@H](C)C(=O)N[C@@H](C)C(=O)N[C@H](C(=O)N[C@@H](CC(C)C)C(N)=O)C(C)C)C(C)C)[C@@H](C)O
7 | 7.97 | 7.69 | 90.5% | CC[C@H](C)[C@H](NC(=O)CNC(=O)[C@H](CCC(=O)O)NC(=O)[C@H](CO)NC(=O)[C@@H](N)Cc1cnc[nH]1)C(=O)N[C@@H](Cc1ccccc1)C(=O)N[C@H](C(=O)N[C@@H](CC(=O)O)C(=O)N[C@@H](CO)C(=O)N[C@@H](Cc1ccc(O)cc1)C(=O)N[C@@H](CO)C(=O)N[C@@H](CCCNC(=N)N)C(=O)N[C@@H](Cc1ccc(O)cc1)C(=O)N[C@@H](CCCNC(=N)N)C(=O)N[C@@H](CCCCN)C(=O)N[C@@H](CCC(N)=O)C(=O)N[C@@H](CCSC)C(=O)N[C@@H](C)C(=O)N[C@H](C(=O)N[C@@H](CCCCN)C(=O)N[C@@H](CCCCN)C(=O)N[C@@H](Cc1ccc(O)cc1)C(=O)N[C@@H](CC(C)C)C(=O)N[C@@H](C)C(=O)N[C@@H](C)C(=O)N[C@H](C(=O)N[C@@H](CC(C)C)C(N)=O)C(C)C)C(C)C)[C@@H](C)O
8 | 6.22 | 6.27 | 18.4% | CC[C@H](C)[C@H](NC(=O)CNC(=O)[C@H](C)NC(=O)[C@H](CO)NC(=O)[C@@H](N)Cc1cnc[nH]1)C(=O)N[C@@H](Cc1ccccc1)C(=O)N[C@H](C(=O)N[C@@H](CC(=O)O)C(=O)N[C@@H](CO)C(=O)N[C@@H](Cc1ccc(O)cc1)C(=O)N[C@@H](CO)C(=O)N[C@@H](CCCNC(=N)N)C(=O)N[C@@H](Cc1ccc(O)cc1)C(=O)N[C@@H](CCCNC(=N)N)C(=O)N[C@@H](CCCCN)C(=O)N[C@@H](CCC(N)=O)C(=O)N[C@@H](CCSC)C(=O)N[C@@H](C)C(=O)N[C@H](C(=O)N[C@@H](CCCCN)C(=O)N[C@@H](CCCCN)C(=O)N[C@@H](Cc1ccc(O)cc1)C(=O)N[C@@H](CC(C)C)C(=O)N[C@@H](C)C(=O)N[C@@H](C)C(=O)N[C@H](C(=O)N[C@@H](CC(C)C)C(N)=O)C(C)C)C(C)C)[C@@H](C)O
9 | 5.88 | 6.34 | 65.3% | CC[C@H](C)[C@H](NC(=O)CNC(=O)[C@H](CC(=O)O)NC(=O)[C@H](CO)NC(=O)[C@@H](N)Cc1cnc[nH]1)C(=O)N[C@@H](C)C(=O)N[C@H](C(=O)N[C@@H](CC(=O)O)C(=O)N[C@@H](CO)C(=O)N[C@@H](Cc1ccc(O)cc1)C(=O)N[C@@H](CO)C(=O)N[C@@H](CCCNC(=N)N)C(=O)N[C@@H](Cc1ccc(O)cc1)C(=O)N[C@@H](CCCNC(=N)N)C(=O)N[C@@H](CCCCN)C(=O)N[C@@H](CCC(N)=O)C(=O)N[C@@H](CCSC)C(=O)N[C@@H](C)C(=O)N[C@H](C(=O)N[C@@H](CCCCN)C(=O)N[C@@H](CCCCN)C(=O)N[C@@H](Cc1ccc(O)cc1)C(=O)N[C@@H](CC(C)C)C(=O)N[C@@H](C)C(=O)N[C@@H](C)C(=O)N[C@H](C(=O)N[C@@H](CC(C)C)C(N)=O)C(C)C)C(C)C)[C@@H](C)O
